Screening results as filed in PubChem BioAssay.
This is a sample that favours compounds with a hit; in the whole collection about 9.4% have one here.
Mdm2-MdmX inh – disrupts the human Mdm2-MdmX interaction; inhibition, % at 8 µM; SaOS-2 split-luciferase Mdm2/MdmX complementation, luminescence; AID 485346; O15151+Q00987; 330,000 compounds, 3% hits;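 active = inhibition of at least 50% at 8 µM in the primary screen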
T cruzi repl – blocks replication of Trypanosoma cruzi; inhibition, % (test concentration not listed); 300,000 compounds, 1.4% hits; AID 1885; T. cruzi beta-gal in NIH3T3, luminescence, 90 h;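 active = mean inhibition across valid replicates above about 55%, limit read from the data; inconclusive = mean below that limit but half or more replicates reach it; inactive = mean below it, under half of replicates reach it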;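 also: signal also drops with host cell toxicity which is not excluded here; 0% = plate median of DMSO wells and 100% = zero luminescence signal; higher percent means less beta-gal luminescence so fewer parasites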
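Test system: β-gal T. cruzi (Tulahuen C4) inside NIH/3T3 cells / Quantity: 5,000 cells/well / Measured by: luminescence from GalScreen with 0.05% NP40, read after 60 min / Medium: DMEM plus 2% FBS / Measure: parasite load inhibition, % / Reagent: Tulahuen C4 trypomastigotes, 5000/well / Schedule: co-culture of at least 90 h after 3 h attachment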
CSC inhib – blocks cancer stem cells; cancer stem cell-like cells viability, luminescence; inhibition, % at 7.5 µM; 300,000 compounds, 1.1% hits; in the data active = inhibition above about 75%; inconclusive = no clear call, values can overlap the other calls; tested in HMLE shEcad cells
SKKanGAS inh – inhibitors of SKKanGAS S. pyogenes growth in kanamycin (SK-promoter or general growth effect). BacTiter-Glo, 6 h. inhibition, % at 7.5 µM. 300,000 compounds, 1.3% hits. AID 1662;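 active = mean replicate score, as percent of positive control median, at least 50; inconclusive = mean below 50 but one replicate at or above 50; inactive = mean and every replicate below 50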;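 also: strain carries kanamycin resistance gene driven by streptokinase promoter and grows in 40 µg/ml kanamycin; loss of luminescence reflects streptokinase promoter inhibition or plain growth inhibition; 0% = median of DMSO wells and 100% = positive control at its reference dose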
Beta cell apopt – beta cell apoptosis inhibition. 300,000 compounds, 0.8% hits. protection from apoptosis, % (no concentration beside the values). AID 435005. INS-1E cytokine-induced death, ATP luminescence, 48 h; percent of positive-control rescue, neutral wells zero;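 active = Every replicate reaches about 75%, or at least half do and their mean reaches it too, limit read from the data; inconclusive = At least half of replicates reach the limit but their mean does not; inactive = Under half of replicates reach the limit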;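 also: 0% = cytokine-treated negative control wells and 100% = positive control rescue; higher means more ATP so stronger rescue from cytokine killing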
Lmaj promast – Leishmania major promastigote growth inhibition; inhibition, % at 10 µM; Leishmania major promastigotes, resazurin fluorescence viability; 200,000 compounds, 9% hits; AID 1063; in the data active = inhibition above about 50%;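 also: promastigotes grown with compound for 44 hours at 28 °C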
Active calls of the source: *; ? = inconclusive; . = not tested or not shown.

SMILES | Mdm2-MdmX inh | T cruzi repl | CSC inhib | SKKanGAS inh | Beta cell apopt | Lmaj promast
COc1cc(OC)c(OC)cc1CN1CCCC(C(=O)c2ccccc2SC)C1 (stereo not given) | 0 | 56* | -1 | -3 | 4 | 25
Cc1ccc2cc(CN(CCN3CCCC3)C(=O)Nc3ccc(F)cc3)c(=O)[nH]c2c1C | 24 | 27 | 16 | -5 | -6 | 73*
COC(=O)C1=C(C)N(c2ccc(Cl)cc2)/C(=C/c2cccs2)C1=O | -1 | 13 | 32 | -4 | 6 | 36
CC(C)n1cnc2c(Nc3ccc(F)c(Cl)c3)nc(NCCO)nc21 | 25 | 31 | -5 | 2 | -2 | .
Cc1ccc(Cl)cc1N(CC(=O)NCc1ccccc1)S(C)(=O)=O | 33 | -7 | -15 | -1 | 0 | .
CC(=O)Nc1ccc(Nc2cc(C)nc3c(-c4ccccc4)c(C)nn23)cc1 | 40 | 48 | -7 | 18 | 3 | 85*
O=C(N/N=C/c1cc(O)ccc1[N+](=O)[O-])c1ccc2c(c1)OCCO2 | -8 | -19 | 6 | -20 | -7 | .
Cc1nc2ccccn2c1C(=O)NN | 14 | -17 | -11 | -9 | 0 | -9
CCc1ccc(-c2cc(C(F)(F)F)n3nc(C(=O)Nc4c(C)nn(Cc5ccccc5C)c4C)cc3n2)s1 | 15 | 59* | . | 28 | 24 | 16
CCOC(=O)C(C(=O)Nc1nc2ccccc2s1)C1CCCCC1 (stereo not given) | 25 | -6 | 16 | -3 | -10 | 85*
Nc1ccc(S(=O)(=O)Nc2ccc(C(=O)c3ccccc3)cc2)cc1 | 23 | -12 | 4 | 1 | . | .
CC(C)c1ccccc1-n1c(SCC(=O)N2CCc3ccccc3C2)nc2ccccc2c1=O | 48 | 13 | 12 | -2 | 121* | 42
C=CCNC(=O)CN1C(=O)c2cccc3cccc1c23 | -3 | -1 | 2 | 0 | -7 | .
Cc1ccc(NC(=S)NC2CCSc3ccccc32)cc1C (stereo not given) | 26 | -1 | 1 | 61* | 6 | .
CCOC(=O)c1ccc(NC(=O)CN2C(=O)NC3(CCCCCC3)C2=O)cc1 | 18 | 12 | -8 | 5 | -6 | 91*
CCOC(=O)c1ccc2c(c1)nc(SCc1cn3ccsc3n1)n2CC | 16 | 8 | -10 | 7 | 10 | 99*
CC(C)(C)C(=O)NC(NC(=S)Nc1sc2c(c1C#N)CCCC2)C(Cl)(Cl)Cl (stereo not given) | 39 | 16 | . | 50* | 5 | -1
COC(=O)c1ccc(N2CCN(c3ccccc3)CC2)nc1 | -34 | -3 | 6 | -4 | 5 | .
CCN(CC(=O)Nc1ccccc1SC)Cc1nc2ccccc2c(=O)[nH]1 | -27 | 1 | -14 | -4 | 3 | .
COCCN(C(=O)COC(=O)CSc1ccc(Cl)cc1)c1c(N)n(Cc2ccccc2)c(=O)[nH]c1=O | 17 | -4 | -6 | -8 | 0 | .
CCN(CC)S(=O)(=O)c1cccc(NC(=O)/C=C/c2cccc([N+](=O)[O-])c2)c1 | . | 8 | 1 | 5 | 4 | 99*
OC(COc1ccccc1)CN1CCN(Cc2ccc3c(c2)OCO3)CC1 (stereo not given) | -10 | 9 | 8 | 2 | . | 85*
CCCN1Cc2cccc(C(=O)Nc3ccc4c(c3)OCCO4)c2C1=O | -4 | -3 | -4 | -2 | -3 | 69*
COc1ccccc1-c1cc(=O)c2c(O)ccc([N+](=O)[O-])c2o1 | 43 | -6 | -10 | 70* | 1 | .
O=C(Nc1cccc(-c2csc(-c3ccccc3)n2)c1)c1cccs1 | -10 | 38 | 192* | 0 | 2 | 82*
SMILES | Mdm2-MdmX inh | T cruzi repl | CSC inhib | SKKanGAS inh | Beta cell apopt | Lmaj promast
Cc1ccc2nc(C)c(CN3CCN(c4ccc([N+](=O)[O-])cc4Cl)CC3)n2c1 | 24 | 42 | 2 | 7 | 104* | .
COc1ccccc1/C=C1\SC(=O)N(CCC(=O)NCCCn2ccnc2)C1=O | 0 | -5 | 97* | -11 | 125* | .
COc1cc(C(=O)N2CCN(Cc3ccc4c(c3)OCO4)CC2)cc(OC)c1OC | 5 | 7 | 2 | -12 | 0 | .
COc1cc(OC)cc(-c2n[nH]c(=S)n2-c2cc(OC)ccc2OC)c1 | 1 | 1 | 5 | 0 | 0 | 100*
CCN(C(=O)CN1C(=O)NC(c2ccccc2)(c2ccc(C)c(C)c2)C1=O)C1CCCCC1 (stereo not given) | 38 | . | 32 | . | -8 | .
CC(=O)CSc1ncnc2sc3c(c12)CCC3 | -16 | -6 | -5 | 2 | -6 | 2
CCOC(=O)C1CCCN(CC(=O)Nc2nc(-c3ccccc3)cs2)C1 (stereo not given) | -1 | -7 | -12 | 2 | . | .
C=CCOc1ccn(C)c(=O)n1 | -29 | -11 | -5 | -1 | 0 | .
O=S(=O)(Nc1nc2ccccc2nc1Cl)c1ccc(Cl)cc1 | 32 | -13 | 7 | 17 | -3 | -4
CCn1cnnc1SCC(=O)Nc1ccccc1C(=O)NC1CC1 | -4 | . | 3 | . | -6 | .
CCOc1ccc(C(NC(=O)CC)c2c(O)ccc3ccccc23)cc1 (stereo not given) | 30 | -15 | 47 | 3 | -5 | .
COc1ccc2[nH]cc(CCNC(=O)C3CCCCC3)c2c1 | -25 | -9 | -3 | -4 | 1 | .
CN1C(=O)/C(=C/c2ccccc2F)Sc2ccc(C(=O)NCC3CCCO3)cc21 (stereo not given) | 16 | -19 | -3 | ? | . | .
CCCCC(CCC(=O)O)(C(=O)OCC)c1csc(Nc2ccc(C)cc2)n1 (stereo not given) | 20 | -12 | 0 | 8 | -11 | 12
CCC(C)Sc1ccc([C@H]2N[C@@](C)(C(=O)OC)[C@H]3C(=O)N(C)C(=O)[C@@H]23)cc1OC (stereo not given in full) | -12 | -15 | -12 | 0 | -10 | .
CC(C)(C)c1ccc(O)c(O)c1 | 37 | . | 86* | . | -7 | .
CCc1ccc(NC(=O)C(C)OC(=O)c2cccc(S(=O)(=O)N3CCc4ccccc4C3)c2)cc1 (stereo not given) | 5 | 31 | 2 | -7 | -5 | 89*
CCCc1cc(=O)n(-c2nc3ccccc3s2)[nH]1 | -1 | -6 | 140* | 22 | -2 | .
